Experimental findings from ChEMBL document CHEMBL4017487, “Design and Synthesis of γ- and δ-Lactam M1 Positive Allosteric Modulators (PAMs): Convulsion and Cholinergic Toxicity of an M1-Selective PAM with Weak Agonist Activity” (J Med Chem, 2017) are described below.

A short description of series [1]: Ratio of unbound AUC in rat brain to plasma at 2 mg/kg, po or 0.5 mg/kg, iv administered as single bolus dose. The series is classed as ADME, organism-based.
In series [2] the test system is Plasma. The series is described as follows: Unbound plasma concentration in amphetamine-induced hyperlocomotion C57BL/6 mouse at 0.3 mg/kg, sc measured after 1 hr by LC-MS/MS analysis. The series is classed as ADME, organism-based. The settings on record: in vivo. A digest of the protocol:
(§1)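 Satellite group of C57BL/6 mice from the amphetamine-stimulated locomotor study, N = 2/dose at 0.32, 1 and 3.2 mg/kg. Dosed sc as a solution in 10/90 Cremophor/water. Unbound plasma and brain concentrations measured at T = 1 h.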

The target of series [3] is T1, Muscarinic acetylcholine receptor M4 (Homo sapiens, UniProt P08173).
T1 sequence (P08173 whole entry): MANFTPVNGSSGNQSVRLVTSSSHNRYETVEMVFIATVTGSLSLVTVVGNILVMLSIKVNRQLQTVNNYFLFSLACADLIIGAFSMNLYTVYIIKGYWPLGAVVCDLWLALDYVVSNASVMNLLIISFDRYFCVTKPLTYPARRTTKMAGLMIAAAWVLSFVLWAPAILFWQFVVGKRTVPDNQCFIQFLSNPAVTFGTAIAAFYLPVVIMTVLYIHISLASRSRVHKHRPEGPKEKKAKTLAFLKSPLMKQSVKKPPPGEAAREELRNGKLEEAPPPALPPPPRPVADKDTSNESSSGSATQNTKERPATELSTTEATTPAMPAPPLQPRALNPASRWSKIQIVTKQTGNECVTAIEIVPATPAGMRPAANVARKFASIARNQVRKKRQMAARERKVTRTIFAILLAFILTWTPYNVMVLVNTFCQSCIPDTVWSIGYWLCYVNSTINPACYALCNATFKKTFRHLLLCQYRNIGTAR
The series can be described thus: Positive allosteric modulation of human muscarinic acetylcholine receptor M4 expressed in CHO cells assessed as increase in acetylcholine-induced cAMP accumulation up to 10 uM after 2 hrs by cAMP-Glo assay. The class given is cell-based. In outline: (§2)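 Recombinant functional human M2–M5 assays, each run in agonist and PAM modes at concentrations up to 10 μM.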
Background: Cyclic AMP is a second messenger, typically raised through Gs and lowered through Gi signalling.

Series [4] has as its target T2, Muscarinic acetylcholine receptor M1 (Rattus norvegicus, UniProt P08482).
T2 sequence (P08482 whole entry): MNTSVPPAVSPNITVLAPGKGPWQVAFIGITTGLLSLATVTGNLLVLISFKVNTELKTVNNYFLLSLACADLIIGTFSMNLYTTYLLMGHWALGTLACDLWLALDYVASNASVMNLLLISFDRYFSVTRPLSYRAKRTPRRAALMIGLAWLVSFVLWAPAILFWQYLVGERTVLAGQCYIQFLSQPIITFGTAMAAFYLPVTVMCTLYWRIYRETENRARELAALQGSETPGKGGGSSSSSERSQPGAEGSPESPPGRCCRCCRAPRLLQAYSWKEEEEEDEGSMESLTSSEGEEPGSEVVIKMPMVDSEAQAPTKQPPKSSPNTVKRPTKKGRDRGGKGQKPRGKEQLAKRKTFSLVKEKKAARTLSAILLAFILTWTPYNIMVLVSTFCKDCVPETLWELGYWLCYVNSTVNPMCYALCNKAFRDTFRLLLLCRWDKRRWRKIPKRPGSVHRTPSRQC
The series can be described thus: Positive allosteric modulation of muscarinic acetylcholine receptor M1 in Sprague-Dawley rat brain hippocampal slices assessed as increase in carbachol-induced firing rate at CA1 pyramidal neurons at 3 uM after 10 mins in presence of M1 antagonist VU0255035 by electrophysiology method. In outline:
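Hippocampal CA1 spike-rate assay in PAM mode (EC20 carbachol) with a reportedly M1-selective muscarinic antagonist added to the slices.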

The nature of series [5]: Half life in dog at 0.5 mg/kg, po administered as single dose. The class given is ADME, organism-based, Canis lupus familiaris. The settings on record: in vivo. A digest of the protocol:
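Dog, single oral dose of 0.5 mg/kg as a suspension in 0.5% methylcellulose. Half-life taken after the oral dose.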

In series [6] the test system is Brain. The series is described as follows: Unbound brain concentration in scopolamine-induced memory impairment Wistar rat model at 0.32 mg/kg, sc measured after 1.25 hrs by LC-MS/MS analysis. The series is classed as ADME, organism-based. The conditions noted are these: in vivo.
Series [7] is described as follows: Unbound plasma concentration in dog at 0.5 mg/kg, po or 0.1 mg/kg, iv administered as single bolus dose. The series is classed as ADME, organism-based, Canis lupus familiaris. A digest of the protocol: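 Dog PK: IV bolus given as a solution, 0.1 mg/kg in 20% HPBCD; oral dose given as a suspension, 0.5 mg/kg in 0.5% methylcellulose. Fraction unbound in plasma determined.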

The nature of series [8]: Thermodynamic solubility of the compound in FeSSIF at pH 6.3. The settings on record: read-out: Therm_solubility.
Series [9] has as its system Rattus norvegicus. The series is described as follows: Reversal of scopolamine-induced memory impairment in Wistar rat assessed as […] in hidden platform during 5 days training period at 0.32 to 3.2 mg/kg, sc administered 15 mins prior to test for 5 consecutive days followed by scopolamine challenge 30 mins prior to test by Morris water maze test. The series is classed as functional, organism-based.

Series [10] relates to Rattus norvegicus. The series is described as follows: Toxicity in rat assessed as unbound Cmax in brain required to show convulsions at 45 mg/kg, po administered as single dose. The settings on record: in vivo. The class given is organism-based.
For series [11], the target named is Muscarinic acetylcholine receptor M3 (Homo sapiens, UniProt P20309). The series can be described thus: Positive allosteric modulation of human muscarinic acetylcholine receptor M3 expressed in CHO cells assessed as increase in acetylcholine-induced calcium mobilization up to 10 uM preincubated for 10 mins followed by acetylcholine addition by Fluo-8-AM dye based FLIPR assay. The series is classed as cell-based. In outline: as §2
Sequence of Muscarinic acetylcholine receptor M3 (P20309 whole entry): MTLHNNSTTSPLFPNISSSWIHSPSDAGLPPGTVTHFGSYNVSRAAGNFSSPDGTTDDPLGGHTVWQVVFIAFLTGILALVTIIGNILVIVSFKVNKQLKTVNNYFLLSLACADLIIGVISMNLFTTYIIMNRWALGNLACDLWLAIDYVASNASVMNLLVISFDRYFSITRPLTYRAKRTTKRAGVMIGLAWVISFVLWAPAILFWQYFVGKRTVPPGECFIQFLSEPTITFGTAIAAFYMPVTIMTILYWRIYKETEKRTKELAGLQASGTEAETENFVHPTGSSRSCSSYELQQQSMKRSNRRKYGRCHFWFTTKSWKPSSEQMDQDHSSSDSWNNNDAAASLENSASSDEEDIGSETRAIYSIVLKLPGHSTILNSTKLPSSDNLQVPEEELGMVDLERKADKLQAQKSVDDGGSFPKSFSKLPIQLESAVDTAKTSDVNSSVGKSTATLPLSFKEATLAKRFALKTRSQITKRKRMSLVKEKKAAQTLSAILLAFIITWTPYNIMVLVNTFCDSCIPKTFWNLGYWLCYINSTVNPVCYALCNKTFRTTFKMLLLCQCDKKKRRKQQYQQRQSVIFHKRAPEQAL
A general note: Calcium flux is commonly read through the fluorescence of an indicator in the cells.

In series [12] the test system is Rattus norvegicus. The series can be described thus: Toxicity in rat assessed as unbound plasma concentration required for convulsions at 45 mg/kg, po administered as single dose after 1 to 6 hrs. The settings on record: in vivo. The class given is organism-based.
Series [13] in a line: Positive allosteric modulation of muscarinic acetylcholine receptor M1 in Hartley guinea pig ileum longitudinal muscle myenteric plexus assessed as increase in acetylcholine-induced tissue contraction after 10 mins in presence of donepezil. The conditions noted are these: Cavia porcellus.
Series [14] has as its system Plasma. The series can be described thus: Unbound plasma concentration in scopolamine-induced memory impairment Wistar rat model at 3.2 mg/kg, sc measured after 1.25 hrs by LC-MS/MS analysis. The class given is ADME, organism-based. The settings on record: in vivo. A digest of the protocol: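 Rats from a satellite group of the scopolamine (0.32 mg/kg) Morris water maze study, N = 2/dose. Dosed sc as a solution in 20% hydroxypropyl β-cyclodextrin. Compound concentrations measured in plasma only at T = 1.25 h.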

Series [15] has as its system Canis familiaris. The series can be described thus: Toxicity in dog assessed as vocalization at 15 mg/kg, po administered as single dose using spray dried dispersion formulation after 1 hr. The class given is organism-based, Canis lupus familiaris. The conditions noted are these: in vivo.
Series [16] deals with Rattus norvegicus. The series can be described thus: Unbound AUC (0 to 24 hrs) in rat plasma at 15 mg/kg, po administered as single dose. The settings on record: in vivo. The class given is ADME, organism-based.
The nature of series [17]: Clearance in dog at 0.1 mg/kg, iv administered as single bolus dose. The conditions noted are these: in vivo. The class given is ADME, organism-based, Canis lupus familiaris.
In series [18] the test system is Canis familiaris. The series can be described thus: Unbound AUC (0 to 24 hrs) in dog plasma at 5 mg/kg, po administered as single dose using spray dried dispersion formulation. The conditions noted are these: in vivo. The class given is ADME, organism-based, Canis lupus familiaris.
Series [19] concerns Brain. The series is described as follows: Unbound brain concentration in amphetamine-induced hyperlocomotion C57BL/6 mouse at 3.2 mg/kg, sc measured after 1 hr by LC-MS/MS analysis. The class given is ADME, organism-based. The conditions noted are these: in vivo. A digest of the protocol:
as §1

For series [20], the system named is Canis familiaris. The series can be described thus: Unbound Cmax in dog plasma at 5 mg/kg, po administered as single dose using hydroxypropyl cellulose/docusate sodium formulation. The class given is ADME, organism-based, Canis lupus familiaris. The conditions noted are these: in vivo. A digest of the protocol:
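Dogs given a single oral 5 mg/kg dose as a nanosuspension (hydroxypropyl cellulose SL, 0.05% docusate sodium in purified water), 1/sex. Unbound plasma Cmax and AUC determined, with clinical signs monitored at approximate hours postdose.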

Values after ≈ are worked out from the molar mass of the structure shown. Active and inactive are the calls of the source. The calls are words filed in the database; no cut-off is given here.

On to `Cc1cc2c(cc1Cc1ccc(-c3cocn3)cc1)C(=O)N([C@H]1CCOC[C@@H]1O)C2`, for which the Kp uu in series [1] was found to be 0.2. Besides, the entries for the “Cp(f)” value in [2], in series [12] and in series [14] were 7.3 nM, 2310 nM and 200 nM, respectively. Moreover, the Activity entry in series [3] is given as “Not Active”; in [4] it was “Not Active”; in [11], “Not Active”; in series [15], “Toxic”. In addition, the half-life (commonly how long it takes for the measured level to halve) in series [5] is 7.3 h. The “Drug uptake(free)” value was 3.4 nM in [6] and 32 nM in series [19]. In series [7], the fraction unbound – broadly, the share of the substance not bound to proteins or other matrix – was 0.059. The solubility thermodynamic in [8] was found to be 39.7 µg/mL (≈ 98.2 µM). Further, the result in series [9] was Active. The fCmax in series [10] is on record as 440 nM; in [20], 303 nM. Moreover, the EC50 – broadly, the concentration at which the effect is half-maximal – in [13] amounted to 46 nM. Moreover, the values for the fAUC in [16] and in [18] were 20.609 µM·h and 3.85 µM·h, respectively. The clearance – broadly, the rate of elimination divided by the concentration – in series [17] amounted to 1.7 mL/min/kg.
